{"source": "ChEMBL document CHEMBL4359883", "about": "“4(1H)-quinolone derivatives overcome acquired resistance to anti-microtubule agents by targeting the colchicine site of β-tubulin” (Eur J Med Chem, 2019)", "key": {"NCI-H1975 [1]": {"test_system": "NCI-H1975", "assay": "Induction of apoptosis in human NCI-H1975 cells assessed as increase in p-HH3 expression at 25 to 50 nM after 24 hrs by immunoblotting analysis", "type": "functional, cell-based"}, "MDA-MB-231": {"test_system": "MDA-MB-231", "assay": "Antitumour activity against human MDA-MB-231 cells xenografted in Balb/c mouse assessed as […] at 8 mg/kg, ip administered three times per week and measured on day 35 (reference value: 218 +/- 20.9 mm3)", "type": "functional", "summary_of_the_method": "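MDA-MB-231 tumours established in the right flank of 6-week-old BALB/c nude mice. Compound dissolved in DMSO was given ip three times weekly, with a DMSO vehicle group. Tumour volume calculated as 0.5W²L, measured before each dose and compared on day 35.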"}, "Homo sapiens [2]": {"test_system": "Homo sapiens", "assay": "Induction of apoptosis in human KBtax cells xenografted in Balb/c mouse at 8 mg/kg, ip administered 3 times per week and measured after 21 days by TUNEL staining based histological analysis", "type": "functional, organism-based", "summary_of_the_method": "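1×10^7 KBtax cells injected subcutaneously into the right flank of 6-week-old BALB/c nude mice (n = 5 per group). Once tumors established, compound in DMSO given ip three times a week for 21 days. Tumor sections stained with H&E and by TUNEL.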"}, "Homo sapiens [3]": {"organism": "Homo sapiens", "assay": "Induction of apoptosis in human KBtax cells assessed as cleaved caspase-9 at 30 to 60 nM after 24 hrs by immunoblotting analysis", "type": "functional, cell-based"}, "Homo sapiens [4]": {"organism": "Homo sapiens", "assay": "Induction of apoptosis in human KBtax cells assessed as PARP cleavage at 30 to 60 nM after 24 hrs by immunoblotting analysis", "type": "functional, cell-based"}, "[5]": {"assay": "Toxicity in Balb/c mouse xenografted with human KBtax cells assessed as serum BUN level at 8 mg/kg, ip administered 3 times per week and measured after 21 days (reference value: 17.8 +/-1.1 mg/dl)", "type": "organism-based", "details": "in vivo, 504 h"}, "[6]": {"assay": "Toxicity in Balb/c mouse xenografted with human KBtax cells assessed as effect on body mass at 8 mg/kg, ip administered 3 times per week and measured after 21 days", "type": "organism-based", "details": "in vivo, 504 h", "summary_of_the_method": "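KBtax cells (1×10^7) injected subcutaneously into right flank of 6-week-old BALB/c nude mice; after tumor establishment, compounds dissolved in DMSO given intraperitoneally three times a week for 21 days alongside DMSO vehicle group (n = 5 per group). Body mass recorded before each dose.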"}, "Homo sapiens [7]": {"organism": "Homo sapiens", "assay": "Effect on p-gp expression in human KBtax cells at 30 to 60 nM after 24 hrs by immunoblotting analysis", "type": "functional, cell-based"}, "CL1-0 [8]": {"test_system": "CL1-0", "assay": "Cell cycle arrest in human CL1-0 cells assessed as increase in cell population at sub-G1 phase after 24 hrs by propidium iodide-staining based flow cytometry", "type": "functional", "summary_of_the_method": "(§1)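 Cells treated for 24 h, then trypsinized and fixed overnight in ice-cold 70% ethanol. Stained for 30 min with propidium iodide (10 µg/mL) plus RNase (20 µg/mL), and DNA content measured by flow cytometry. Mean ± SD.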"}, "CL1-0 [9]": {"test_system": "CL1-0", "assay": "Induction of apoptosis in human CL1-0 cells assessed as caspase 8 activation at 20 to 40 nM after 24 hrs by immunoblotting analysis", "type": "functional, cell-based"}, "NCI-H1975 [10]": {"test_system": "NCI-H1975", "assay": "Induction of apoptosis in human NCI-H1975 cells assessed as PARP cleavage at 40 nM by immunoblotting analysis", "type": "functional, cell-based", "details": "TDE = time-dependent effect"}, "CL1-0 [11]": {"test_system": "CL1-0", "assay": "Antiproliferative activity against human CL1-0 cells assessed as reduction in cell viability after 72 hrs by MTS assay", "type": "functional, cell-based", "details": "CL1-0, 72 h", "summary_of_the_method": "(§2)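 Cells plated at 2000/well, cultured overnight, then exposed to a range of compound concentrations for 72 h. MTS reagent added for 1–4 h at 37 °C and absorbance read at 490 nm. Cultured in RPMI 1640 or DMEM with 10% heat-inactivated FBS under 5% CO2. Data are the mean of three determinations.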"}, "NCI-H1975 [12]": {"test_system": "NCI-H1975", "assay": "Induction of apoptosis in human NCI-H1975 cells assessed as bax protein expression after 24 hrs by immunoblotting analysis", "type": "functional, cell-based"}, "NCI-H1975 [13]": {"test_system": "NCI-H1975", "assay": "Induction of apoptosis in human NCI-H1975 cells assessed as cleaved caspase 9 after 24 hrs by immunoblotting analysis", "type": "functional, cell-based"}, "CL1-0 [14]": {"test_system": "CL1-0", "assay": "Induction of apoptosis in human CL1-0 cells assessed as PARP cleavage at 20 nM by immunoblotting analysis", "type": "functional, cell-based", "details": "TDE = time-dependent effect"}, "NCI-H1975 [15]": {"test_system": "NCI-H1975", "assay": "Antiproliferative activity against human NCI-H1975 cells assessed as reduction in colony formation after 14 days by crystal violet staining based assay", "type": "functional, cell-based", "summary_of_the_method": "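Seeded at 1000 cells/well, cultured overnight, then treated with 12.5–200 nM for 14 days. Colonies fixed in 3.7% paraformaldehyde, stained with 0.04% crystal violet and dissolved in DMSO, then absorbance read at 590 nm. Mean ± SD.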"}, "HCT-116": {"test_system": "HCT-116", "assay": "Antiproliferative activity against human HCT116 cells assessed as reduction in cell viability after 72 hrs by MTS assay", "type": "functional, cell-based", "details": "HCT-116, 72 h", "summary_of_the_method": "as §2"}, "[16]": {"target": "Tubulin beta (Homo sapiens) (UniProt P68371+Q9H4B7+Q13509+P04350+Q3ZCM7+P07437+Q13885+Q9BVA1+Q9BUF5+A6NNZ2)", "assay": "Binding affinity to beta tubulin in human NCI-H1975 cells incubated for overnight by immunoblotting based pull down assay", "type": "cell-based", "summary_of_the_method": "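H1975 lysate in RIPA buffer with protease inhibitors incubated overnight at 4 °C with compound-conjugated magnetic beads or control beads. Beads washed five times with PBS, and bound proteins detected by SDS-PAGE immunoblotting with ECL.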"}, "IGROV-1": {"test_system": "IGROV-1", "assay": "Antiproliferative activity against human IGROV1 cells assessed as reduction in cell viability after 72 hrs by MTS assay", "type": "functional, cell-based", "details": "IGROV-1, 72 h", "summary_of_the_method": "as §2"}, "SK-OV-3": {"test_system": "SK-OV-3", "assay": "Antiproliferative activity against human SKOV3 cells assessed as reduction in cell viability after 72 hrs by MTS assay", "type": "functional, cell-based", "details": "SK-OV-3, 72 h", "summary_of_the_method": "as §2"}, "NCI-H1975 [17]": {"test_system": "NCI-H1975", "assay": "Induction of mitotic arrest in human NCI-H1975 cells assessed as increase in phospho-histone H3 expression at 40 to 80 nM after 24 hrs by immunoblotting analysis", "type": "functional, cell-based"}, "CL1-0 [18]": {"test_system": "CL1-0", "assay": "Induction of mitotic arrest in human CL1-0 cells assessed as increase in phospho-histone H3 expression at 20 to 40 nM after 24 hrs by immunoblotting analysis", "type": "functional, cell-based"}, "DU-145": {"test_system": "DU-145", "assay": "Antiproliferative activity against human DU145 cells assessed as reduction in cell viability after 72 hrs by MTS assay", "type": "functional, cell-based", "details": "DU-145, 72 h", "summary_of_the_method": "as §2"}, "Tubulin (Homo sapiens)": {"target": "Tubulin (Homo sapiens) (UniProt P68371+Q9H4B7+P0DPH7+P68366+Q13509+Q71U36+P04350+Q3ZCM7+P07437+P68363+Q9BQE3+Q6PEY2+Q13885+Q9BVA1+Q9BUF5)", "assay": "Inhibition of microtubule polymerization in human NCI-H1975 cells at 40 nM after 1 hr followed by exposure to cold and measured at 5 to 60 mins immunofluorescence based assay", "type": "cell-based", "summary_of_the_method": "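H1975 cells pretreated with 40 nM for 1 h, held cold for 30 min, then returned to 37 °C for varying times. Fixed and stained for α-tubulin by immunofluorescence with DAPI counterstain, then imaged by confocal microscopy.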"}, "NCI-H1975 [19]": {"test_system": "NCI-H1975", "assay": "Cell cycle arrest in human NCI-H1975 cells assessed as increase in cell population at G2/M phase after 24 hrs by propidium iodide-staining based flow cytometry", "type": "functional", "summary_of_the_method": "as §1"}, "[20]": {"assay": "Antiproliferative activity against human OECM1 cells assessed as reduction in cell viability after 72 hrs by MTS assay", "type": "functional, cell-based", "details": "OECM1, 72 h", "summary_of_the_method": "as §2"}}, "note": "Active and inactive are the calls of the source. No cut-off for these calls is given here.", "data": [{"smiles": "CCOC(=O)c1ccc2[nH]c(-c3cccc(F)c3)cc(=O)c2c1", "values": [{"measurement": "Activity", "setting": "NCI-H1975 [1]", "value": "Active"}, {"measurement": "Activity", "setting": "MDA-MB-231", "value": 73.6, "unit": "mm3"}, {"measurement": "Activity", "setting": "Homo sapiens [2]", "value": "Active"}, {"measurement": "Activity", "setting": "Homo sapiens [3]", "value": "Active"}, {"measurement": "Activity", "setting": "Homo sapiens [4]", "value": "Active"}, {"measurement": "Activity", "setting": "[5]", "value": 18.2, "unit": "mg/dL"}, {"measurement": "Activity", "setting": "[6]", "value": "Non-Toxic"}, {"measurement": "Activity", "setting": "Homo sapiens [7]", "value": "inactive"}]}, {"smiles": "CCOC(=O)c1ccc2nc(-c3ccccc3)cc(O)c2c1", "values": [{"measurement": "Activity", "setting": "CL1-0 [8]", "value": "Dose-dependent effect"}, {"measurement": "Activity", "setting": "CL1-0 [9]", "value": "inactive"}, {"measurement": "Activity", "setting": "NCI-H1975 [10]", "value": "Tde"}, {"measurement": "IC50", "setting": "CL1-0 [11]", "value": 16, "unit": "nM"}, {"measurement": "Activity", "setting": "NCI-H1975 [12]", "value": "Dose-dependent effect"}, {"measurement": "Activity", "setting": "NCI-H1975 [13]", "value": "Dose-dependent effect"}, {"measurement": "Activity", "setting": "CL1-0 [14]", "value": "Tde"}, {"measurement": "Activity", "setting": "NCI-H1975 [15]", "value": "Active"}, {"measurement": "IC50", "setting": "HCT-116", "value": 50, "unit": "nM"}, {"measurement": "Activity", "setting": "[16]", "value": "Active"}, {"measurement": "IC50", "setting": "IGROV-1", "value": 84, "unit": "nM"}, {"measurement": "IC50", "setting": "SK-OV-3", "value": 50, "unit": "nM"}, {"measurement": "Activity", "setting": "NCI-H1975 [17]", "value": "Active"}, {"measurement": "Activity", "setting": "CL1-0 [18]", "value": "Active"}, {"measurement": "IC50", "setting": "DU-145", "value": 47, "unit": "nM"}, {"measurement": "Activity", "setting": "Tubulin (Homo sapiens)", "value": "Active"}, {"measurement": "Activity", "setting": "NCI-H1975 [19]", "value": "Dose-dependent effect"}, {"measurement": "IC50", "setting": "[20]", "value": 52, "unit": "nM"}]}]}
